Assay outcomes as filed in PubChem.
The list is not random: actives were taken first. Their share in the collection is about 1.5%.
GSIS activator: GLuc luminescence reporter in INS-1E cells, primary screen for activators of glucose-dependent secretion of insulin. INS-1E GLuc reporter insulin secretion, 2-3 h. activation, % at 16.6 µM. 370,000 compounds, 0.61% hits. AID 743287;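 active = lowest replicate activation of at least 40%, so every replicate reaches that level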
SIRT5 block: blocks human SIRT5 desuccinylation of peptide | Q9NXA8 | Purified SirT5, succinyl-peptide AMC, trypsin-coupled fluorescence | inhibition, % at 15 µM | 330,000 compounds, 1.1% hits | AID 652115; in the data active = inhibition above about 15%
Target sequence (Q9NXA8 whole entry, looked up): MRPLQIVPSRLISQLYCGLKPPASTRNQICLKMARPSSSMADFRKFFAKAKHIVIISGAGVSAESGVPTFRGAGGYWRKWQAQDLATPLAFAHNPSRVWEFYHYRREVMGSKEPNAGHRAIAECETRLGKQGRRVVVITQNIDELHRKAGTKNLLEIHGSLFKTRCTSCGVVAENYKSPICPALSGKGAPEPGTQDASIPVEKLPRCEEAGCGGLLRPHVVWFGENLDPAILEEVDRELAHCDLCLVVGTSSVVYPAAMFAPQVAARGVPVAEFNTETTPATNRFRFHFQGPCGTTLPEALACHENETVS
ERp5 block: blocks human ERp5 reductase activity on insulin; Q15084; ERp5 insulin aggregation, absorbance 650 nm, 90 min; inhibition, % at 9.99 µM; 350,000 compounds, 0.05% hits; AID 651711;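 active = mean replicate inhibition above about 25%, with every replicate also reaching it, limit read from the data, passing the limit was not always enough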
PDI turbidity: PDI (human) enzyme inhibition. PDI insulin aggregation turbidity, A650, 90 min. 350,000 compounds, 0.052% hits. P07237. inhibition, % at 10 µM;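 active = mean inhibition across replicates of 30% or more, whatever share of single replicates reach that level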
S100A4 MyoIIA: blocks human S100A4 binding to myosin IIA peptide. inhibition, % at 10.7 µM. P26447. AID 652163. 360,000 compounds, 0.14% hits. S100A4/TAMRA-MyoIIA peptide fluorescence polarization;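 active = mean inhibition of at least 70% across replicates, with every replicate also reaching that level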
Target sequence (P26447 whole entry, looked up): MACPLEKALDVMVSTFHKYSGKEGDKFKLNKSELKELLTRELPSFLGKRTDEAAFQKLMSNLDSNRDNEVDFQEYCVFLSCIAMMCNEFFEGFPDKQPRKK
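Material: S100A4 monomer protein / Buffer or medium: 50 mM HEPES pH 7.2, 10 mM CaCl2, 100 mM KCl / Times: 5 min incubation before reading / Benchmarks: neutral control DMSO, positive control TFP / Reagent: labelled myosin peptide probe, 5 nM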
Large screens that a line does not name were inactive.

C[C@@H]1CN([C@H](C)CO)S(=O)(=O)c2ccc(/C=C/c3ccccc3)cc2O[C@H]1CN(C)C(=O)Nc1cc(F)ccc1F	SIRT5 block 23 (no result: PDI turbidity)
CCOC(=O)C1=CCN(S(=O)(=O)c2ccccc2Br)C1c1ccc(Cl)c(Cl)c1 (stereo not drawn)	SIRT5 block 25 (no result: PDI turbidity)
O=C(C[C@@H]1CC[C@@H]2[C@H](COC[C@H](O)CN2S(=O)(=O)c2ccc(Cl)cc2)O1)NCCN1CCCC1	none (no result: PDI turbidity)
COc1cccc(-c2ccc3c(c2)[C@H]2[C@H](CCN2C(=O)c2ccccc2F)[C@@H](CO)N3C)c1	none (no result: SIRT5 block, PDI turbidity, S100A4 MyoIIA)
COc1ccccc1S(=O)(=O)N[C@H]1CC[C@@H](CC(=O)N2CCN(C)CC2)O[C@H]1CO	none (no result: PDI turbidity)
COc1ccccc1C(=O)Nc1ccc2[nH]ncc2c1	none
Cc1ccc(S(=O)(=O)N(C)C[C@H]2Oc3ccc(NC(=O)NC4CCCCC4)cc3CC(=O)N([C@@H](C)CO)C[C@H]2C)cc1	none (no result: PDI turbidity)
CC(C)C#Cc1cnc2c(c1)C(=O)N([C@@H](C)CO)C[C@@H](C)[C@H](CN(C)Cc1ccccn1)O2	SIRT5 block 21 (no result: PDI turbidity)
CCNc1nc(C#N)nc2c1ncn2-c1cc(F)cc(F)c1	SIRT5 block 25
COc1ccc(S(=O)(=O)Nc2ccc3c(c2)C(=O)N([C@H](C)CO)C[C@@H](C)[C@H](CN(C)S(=O)(=O)c2c(C)noc2C)OCCCC[C@H](C)O3)cc1	none (no result: PDI turbidity)
O=C(O)c1ccc(NC2=C/C(=N/S(=O)(=O)c3ccccc3)c3ccccc3C2=O)cc1	SIRT5 block 41
CO[C@H]1CN(C)C(=O)c2cc(NS(=O)(=O)c3cn(C)cn3)ccc2OC[C@H](C)N(CCC(F)(F)F)C[C@@H]1C	none (no result: PDI turbidity)
O=C1c2cccc([N+](=O)[O-])c2C(=O)N1c1ccccc1	none
C[C@@H]1CN([C@H](C)CO)C(=O)c2cccc(NS(C)(=O)=O)c2O[C@@H]1CN(C)CC1CCCCC1	SIRT5 block 18 (no result: PDI turbidity)
C[C@H]1c2cccc(O)c2C(O)=C2C(=O)[C@]3(O)C(O)=C(C(N)=O)C(=O)[C@@H](N(C)C)[C@@H]3[C@@H](O)[C@@H]21	none (no result: GSIS activator, SIRT5 block, ERp5 block, S100A4 MyoIIA)
CC(C)C[C@@H](CN1CCC[C@H]1CN1C(=O)C(=O)NC[C@@H]1Cc1ccccc1)N1C[C@H](Cc2ccc(O)cc2)N(CCc2ccccc2)C(=O)C1=O	none (no result: PDI turbidity)
O=C(NCc1ccccc1)c1cc(-c2ccncc2)nc2ccc(S(=O)(=O)N3CCOCC3)cc12	none (no result: GSIS activator)
CC(C)CC#Cc1ccc2c(c1)O[C@@H](CN(C)C(=O)C1CCCCC1)[C@@H](C)CN([C@@H](C)CO)S2(=O)=O	none (no result: PDI turbidity)
OCCN1CCN(CC(O)COCCOc2ccc(Br)cc2)CC1 (stereo not drawn)	none
Cc1noc(C)c1S(=O)(=O)N(C)C[C@H]1Oc2ccc(NC(=O)Cc3cn(C)c4ccccc34)cc2C(=O)N([C@H](C)CO)C[C@@H]1C	none (no result: SIRT5 block, ERp5 block, PDI turbidity, S100A4 MyoIIA)
Cc1ccc(S(=O)(=O)N2CCN(C(=O)CCc3nc4ccccc4c(=O)[nH]3)CC2)c(C)c1	ERp5 block 26
C[C@H]1CN([C@@H](C)CO)C(=O)c2cc(C#Cc3cccc(F)c3)cnc2O[C@H]1CN(C)C(=O)C1CCOCC1	none (no result: SIRT5 block, ERp5 block, PDI turbidity, S100A4 MyoIIA)
O=C(C[C@H]1CC[C@@H]2[C@H](COC[C@@H](O)CN2Cc2cccc(C(F)(F)F)c2)O1)NCCc1ccccc1	none (no result: PDI turbidity)
CCC1CCCCN1CCCNC(=O)c1c(O)nc2ccccn2c1=O (stereo not drawn)	SIRT5 block 32
Cc1cccc(-c2ccc(C3[C@@H]4CN(Cc5ccccc5)C[C@H]3N4)cc2)c1 (stereo partly drawn)	none (no result: PDI turbidity)
CC(=O)C1=C(S(=O)(=O)c2ccc(C)cc2)CS(=O)(=O)C1	GSIS activator 124
C[C@@H]1CN([C@@H](C)CO)C(=O)c2cc(NS(=O)(=O)c3ccc(F)cc3)ccc2O[C@@H](C)CCCCO[C@H]1CN(C)CC1CCCCC1	none (no result: PDI turbidity)
C[C@@H]1CCCCO[C@H](CN(C)Cc2ccc(C(F)(F)F)cc2)[C@@H](C)CN([C@@H](C)CO)C(=O)c2cc(NS(=O)(=O)c3ccc(F)cc3)ccc2O1	SIRT5 block 19.5 (no result: PDI turbidity)
Cc1ccc(S(=O)(=O)N(C)C[C@H]2OCCCC[C@@H](C)Oc3ccc(NS(=O)(=O)c4ccc(F)cc4)cc3C(=O)N([C@@H](C)CO)C[C@H]2C)cc1	SIRT5 block 22 (no result: PDI turbidity)
C=CCOc1cccc(C(=O)N2CCC(CCC(=O)NC3CC3)CC2)c1	GSIS activator 54
C[C@H]1CN([C@@H](C)CO)C(=O)c2cccc(NS(C)(=O)=O)c2O[C@@H]1CN(C)CC1CC1	none (no result: PDI turbidity)
C[C@H](CO)N1C[C@H](C)[C@H](CN(C)Cc2ccc(-c3ccccc3)cc2)Oc2ccc(NC(=O)CCCCCC(=O)Nc3ccccc3N)cc2C1=O	SIRT5 block 23 (no result: PDI turbidity)
O=C(/C=C/c1ccc(N2CCCCC2)c([N+](=O)[O-])c1)c1ccc(O)cc1	PDI turbidity 85
COc1ccc2nc(CCN(C)C(=O)C3CCC(=O)N(Cc4cccc(F)c4)C3)[nH]c2c1 (stereo not drawn)	GSIS activator 61
CO[C@@H]1CN(C)C(=O)c2ccc(NC(=O)NC(C)C)cc2OC[C@@H](C)N(Cc2ccccc2)C[C@@H]1C	SIRT5 block 18 (no result: PDI turbidity)
COc1ccc(C)cc1NS(=O)(=O)c1ccc(Cl)nc1	none
CC(C)C[C@@H](CN1CCC[C@@H]1CN1C(=O)C(=O)NC[C@@H]1Cc1ccccc1)N1C[C@H](Cc2ccc(O)cc2)N(CCc2ccccc2)C(=O)C1=O	PDI turbidity 48
CCNC(=O)C[C@@H]1CC[C@H]2[C@@H](COc3ccc(NC(C)=O)cc3C(=O)N2C)O1	none (no result: PDI turbidity)
COC(=O)C1=C(C)N(Cc2ccccc2C(F)(F)F)C(=NCc2ccc3c(c2)OCO3)NC1c1cccc(F)c1 (stereo not drawn)	GSIS activator 49, SIRT5 block 17 (no result: PDI turbidity)
COc1ccc2c3c([nH]c2c1)[C@@H](CO)N(Cc1cccnc1)CC31CN(C(=O)c2cccnc2)C1	none (no result: PDI turbidity)
O=C(N/N=C/c1ccco1)c1cc(-c2ccc3ccccc3c2)n[nH]1	GSIS activator 83 (no result: SIRT5 block, ERp5 block, S100A4 MyoIIA)
COc1cc(CNCCO)cc(Cl)c1OCc1ccc(Cl)cc1Cl	GSIS activator 42
O=C(N[C@H]1CC[C@H](CCNC(=O)C2CC2)O[C@H]1CO)c1ccncc1	none (no result: PDI turbidity)
CN(C)CCNC(=O)c1cccc(S(=O)(=O)Nc2ccccc2F)c1	SIRT5 block 30
O=C(COc1ccccc1)Nc1ncn[nH]1	SIRT5 block 30 (no result: GSIS activator)
CN(C)CCCn1c2c3ccccc3ccc2c2oc(=O)c3ccccc3c21	GSIS activator 80 (no result: SIRT5 block)
COc1ccc(S(=O)(=O)N2CCC(NC(=O)C(Cc3cccc(OC)c3OC)NC(C)=O)CC2)cc1 (stereo not drawn)	SIRT5 block 18
CC(C)(C)OC(=O)N1CCCC(C(=O)Nc2cccc(C(=O)NCCCCc3ccccc3)c2)C1 (stereo not drawn)	SIRT5 block 17
O=C(NC1CCCCC1)N1CC(=O)N2[C@@H](CO)[C@@H](c3ccc(-c4cccnc4)cc3)[C@@H]2C1	none (no result: PDI turbidity)
FC(F)(F)c1ccc(Oc2ccc3ccccc3c2Br)nc1	SIRT5 block 24
C/C=C/c1ccc2c(c1)O[C@H](CN(C)Cc1ccccc1)[C@@H](C)CN([C@@H](C)CO)S2(=O)=O	SIRT5 block 18 (no result: PDI turbidity)
C[C@@H]1CN([C@@H](C)CO)C(=O)c2c(c3ccccc3n2C)-c2ccccc2CO[C@@H]1CN(C)Cc1ccc2c(c1)OCO2	SIRT5 block 20 (no result: PDI turbidity)
O=C1C=CC(=O)N1Cc1ccccn1	SIRT5 block 21
C[C@]1(C(=O)NCc2cc(F)cc(C(F)(F)F)c2)C=C[C@@H](Cc2ccccc2)N1C(=O)c1ccccc1	SIRT5 block 34
Cc1ccc(-c2n[nH]c(=S)n2/N=C/c2cccs2)cc1	SIRT5 block 29
Clc1ccc(-c2ccnc(Oc3ccc4ccccc4c3)n2)cc1	GSIS activator 114 (no result: SIRT5 block, ERp5 block, S100A4 MyoIIA)
Cc1cccc(S(=O)(=O)N2CCCCN3[C@H](CO)[C@@H](c4ccc(-c5ccccc5)cc4)[C@@H]3C2)c1	SIRT5 block 16 (no result: GSIS activator, PDI turbidity)
N#CCSc1nc2ccccc2c(=O)n1CCC(=O)NC1CCCCC1	none (no result: GSIS activator)
C[C@H](CO)N1C[C@H](C)[C@H](CN(C)Cc2ccc(C(F)(F)F)cc2)OCCCC[C@H](C)Oc2ccc(NS(=O)(=O)c3ccc(F)cc3)cc2C1=O	SIRT5 block 17.4 (no result: PDI turbidity)
CO[C@@H]1CN(C)C(=O)c2ccc(NC(=O)C3CC3)cc2OC[C@H](C)N(CC2CCOCC2)C[C@@H]1C	none (no result: PDI turbidity)
